Reference: ChEMBL document CHEMBL5653631, “A Potent and Selective ULK1 Inhibitor Suppresses Autophagy and Sensitizes Cancer Cells to Nutrient Stress” (iScience, 2018)
Calls of active or inactive are those of the source. The calls are words filed in the database; no cut-off is given here.

What was measured:
U2OS = experiment: Inhibition of autophagy in human U2OS cells assessed as reduction in phagophore formation at 5 uM incubated for 2.5 hrs by Fluorescent microscopy based analysis; format: functional, cell-based
Outline: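 U2OS cells treated 2.5 hr with vehicle or 100 nM AZD8055, with or without 5 μM inhibitor; fixed and immunostained for endogenous ATG12; ATG12-positive puncta (phagophores) assessed by fluorescence microscopy.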

[1] = target: Casein kinase I isoform gamma-2 (Homo sapiens) (UniProt P78368); experiment: Inhibition of human recombinant CK1g2 at 40 nM in presence of ATP by radiometric assay relative to control
[2] = target: Tyrosine-protein kinase receptor UFO (Homo sapiens) (UniProt P30530); experiment: Inhibition of human recombinant AXL at 40 nM in presence of ATP by radiometric assay relative to control
Outline: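 Panel of 327 recombinant human kinases, each assayed in vitro by radiometric activity assay in duplicate at a single inhibitor concentration per compound, chosen with reference to its ULK1 inhibition. Activity remaining was expressed as percent of vehicle control, and percent inhibition was calculated as 100 minus percent activity remaining.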

[3] = target: Protein kinase C gamma type (Homo sapiens) (UniProt P05129); experiment: Inhibition of human recombinant PKCg at 500 nM in presence of ATP by radiometric assay relative to control
[4] = target: T1, Myosin-IIIb (Homo sapiens) (UniProt Q8WXR4); experiment: Inhibition of human recombinant MYO3B at 500 nM related to control ULK1
T1 sequence (whole entry): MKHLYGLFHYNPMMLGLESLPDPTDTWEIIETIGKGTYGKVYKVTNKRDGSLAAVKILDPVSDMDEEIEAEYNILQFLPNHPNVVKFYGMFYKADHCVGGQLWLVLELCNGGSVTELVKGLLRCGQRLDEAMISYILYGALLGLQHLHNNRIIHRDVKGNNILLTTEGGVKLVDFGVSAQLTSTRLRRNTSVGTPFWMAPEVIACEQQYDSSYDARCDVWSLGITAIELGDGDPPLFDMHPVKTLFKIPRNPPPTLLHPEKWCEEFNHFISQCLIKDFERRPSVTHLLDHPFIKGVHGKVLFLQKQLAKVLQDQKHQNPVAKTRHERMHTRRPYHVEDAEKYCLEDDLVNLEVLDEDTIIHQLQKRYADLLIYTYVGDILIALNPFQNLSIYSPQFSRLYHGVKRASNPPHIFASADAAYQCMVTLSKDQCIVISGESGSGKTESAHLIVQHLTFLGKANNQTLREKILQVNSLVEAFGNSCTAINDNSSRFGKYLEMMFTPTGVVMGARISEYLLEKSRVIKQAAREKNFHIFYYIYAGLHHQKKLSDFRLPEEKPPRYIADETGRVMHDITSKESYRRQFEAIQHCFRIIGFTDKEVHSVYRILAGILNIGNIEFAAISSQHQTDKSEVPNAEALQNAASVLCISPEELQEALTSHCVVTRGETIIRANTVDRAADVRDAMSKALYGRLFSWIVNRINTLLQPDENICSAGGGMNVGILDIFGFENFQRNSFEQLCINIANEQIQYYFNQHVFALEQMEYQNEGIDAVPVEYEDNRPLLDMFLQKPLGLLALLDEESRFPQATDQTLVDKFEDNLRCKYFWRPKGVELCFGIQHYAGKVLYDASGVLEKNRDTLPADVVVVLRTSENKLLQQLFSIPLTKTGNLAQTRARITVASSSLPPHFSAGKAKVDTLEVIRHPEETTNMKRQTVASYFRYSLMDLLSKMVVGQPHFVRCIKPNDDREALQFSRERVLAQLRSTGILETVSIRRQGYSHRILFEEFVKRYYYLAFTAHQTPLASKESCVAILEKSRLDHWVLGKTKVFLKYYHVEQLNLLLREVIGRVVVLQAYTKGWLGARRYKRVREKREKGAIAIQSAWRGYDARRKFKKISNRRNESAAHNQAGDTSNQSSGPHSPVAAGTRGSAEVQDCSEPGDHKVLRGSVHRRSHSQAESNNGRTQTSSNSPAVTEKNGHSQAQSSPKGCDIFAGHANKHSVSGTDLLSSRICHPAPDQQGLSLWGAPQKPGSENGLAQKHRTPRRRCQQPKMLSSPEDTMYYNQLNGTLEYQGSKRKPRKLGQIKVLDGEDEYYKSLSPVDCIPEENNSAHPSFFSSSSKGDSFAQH

[5] = target: T2, Protein kinase C zeta type (Homo sapiens) (UniProt Q05513); experiment: Inhibition of human recombinant PKCz at 15 nM related to control ULK1
T2 sequence (whole entry): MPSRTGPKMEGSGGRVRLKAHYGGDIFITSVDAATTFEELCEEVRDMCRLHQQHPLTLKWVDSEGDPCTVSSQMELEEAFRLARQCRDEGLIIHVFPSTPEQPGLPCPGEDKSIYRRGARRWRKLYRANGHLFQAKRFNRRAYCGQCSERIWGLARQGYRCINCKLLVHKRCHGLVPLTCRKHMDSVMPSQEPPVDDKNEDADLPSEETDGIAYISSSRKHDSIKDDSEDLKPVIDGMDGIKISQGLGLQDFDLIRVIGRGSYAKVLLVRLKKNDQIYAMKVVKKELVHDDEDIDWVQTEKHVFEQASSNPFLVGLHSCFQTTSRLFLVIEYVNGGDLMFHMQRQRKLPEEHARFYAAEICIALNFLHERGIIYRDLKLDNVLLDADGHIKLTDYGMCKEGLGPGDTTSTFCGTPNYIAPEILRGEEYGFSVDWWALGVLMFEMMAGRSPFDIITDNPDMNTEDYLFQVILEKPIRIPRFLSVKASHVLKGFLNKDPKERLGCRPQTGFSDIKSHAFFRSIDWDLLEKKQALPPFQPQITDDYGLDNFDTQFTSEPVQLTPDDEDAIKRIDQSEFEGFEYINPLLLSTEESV

[6] = target: Mitogen-activated protein kinase 10 (Homo sapiens) (UniProt P53779); experiment: Inhibition of human recombinant JNK3 at 15 nM related to control ULK1
[7] = target: T3, Phosphorylase b kinase gamma catalytic chain, liver/testis isoform (Homo sapiens) (UniProt P15735); experiment: Inhibition of human recombinant PHKg2 at 15 nM related to control ULK1
T3 sequence (whole entry): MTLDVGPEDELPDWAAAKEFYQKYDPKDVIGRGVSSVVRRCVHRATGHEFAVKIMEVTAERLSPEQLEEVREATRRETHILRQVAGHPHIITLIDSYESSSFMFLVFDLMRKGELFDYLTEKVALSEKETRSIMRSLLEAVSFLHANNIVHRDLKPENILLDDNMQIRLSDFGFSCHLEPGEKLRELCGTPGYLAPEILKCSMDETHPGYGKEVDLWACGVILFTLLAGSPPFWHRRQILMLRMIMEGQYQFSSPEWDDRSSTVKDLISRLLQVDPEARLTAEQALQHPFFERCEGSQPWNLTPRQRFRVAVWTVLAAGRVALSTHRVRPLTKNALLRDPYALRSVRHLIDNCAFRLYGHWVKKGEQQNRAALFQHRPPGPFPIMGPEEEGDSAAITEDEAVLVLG

Sequence of Mitogen-activated protein kinase 10 (Homo sapiens) (P53779 whole entry, canonical isoform): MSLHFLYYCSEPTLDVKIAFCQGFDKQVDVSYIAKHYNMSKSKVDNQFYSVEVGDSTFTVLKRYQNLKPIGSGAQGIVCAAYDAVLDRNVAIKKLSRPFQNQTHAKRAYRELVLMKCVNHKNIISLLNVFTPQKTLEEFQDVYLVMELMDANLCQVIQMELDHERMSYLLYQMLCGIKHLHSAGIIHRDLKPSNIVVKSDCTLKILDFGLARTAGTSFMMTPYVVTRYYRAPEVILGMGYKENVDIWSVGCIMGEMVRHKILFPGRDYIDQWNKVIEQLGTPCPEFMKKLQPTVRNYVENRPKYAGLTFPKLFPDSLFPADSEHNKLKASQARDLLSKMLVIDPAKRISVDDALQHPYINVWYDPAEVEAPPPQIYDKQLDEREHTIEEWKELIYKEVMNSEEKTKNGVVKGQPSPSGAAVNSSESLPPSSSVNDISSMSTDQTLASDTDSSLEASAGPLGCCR
Sequence of Casein kinase I isoform gamma-2 (Homo sapiens) (P78368 whole entry, looked up, canonical isoform): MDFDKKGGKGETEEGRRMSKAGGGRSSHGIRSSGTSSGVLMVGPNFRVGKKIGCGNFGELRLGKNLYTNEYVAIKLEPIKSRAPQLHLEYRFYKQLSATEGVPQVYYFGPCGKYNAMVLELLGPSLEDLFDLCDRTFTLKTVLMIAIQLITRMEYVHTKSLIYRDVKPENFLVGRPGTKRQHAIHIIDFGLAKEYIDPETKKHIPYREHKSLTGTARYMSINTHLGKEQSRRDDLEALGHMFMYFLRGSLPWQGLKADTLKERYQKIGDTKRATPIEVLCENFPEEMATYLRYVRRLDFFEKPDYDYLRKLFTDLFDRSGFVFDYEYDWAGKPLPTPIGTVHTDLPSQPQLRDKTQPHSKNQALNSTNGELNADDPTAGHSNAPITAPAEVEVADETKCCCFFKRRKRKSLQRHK
Sequence of Tyrosine-protein kinase receptor UFO (Homo sapiens) (P30530 whole entry): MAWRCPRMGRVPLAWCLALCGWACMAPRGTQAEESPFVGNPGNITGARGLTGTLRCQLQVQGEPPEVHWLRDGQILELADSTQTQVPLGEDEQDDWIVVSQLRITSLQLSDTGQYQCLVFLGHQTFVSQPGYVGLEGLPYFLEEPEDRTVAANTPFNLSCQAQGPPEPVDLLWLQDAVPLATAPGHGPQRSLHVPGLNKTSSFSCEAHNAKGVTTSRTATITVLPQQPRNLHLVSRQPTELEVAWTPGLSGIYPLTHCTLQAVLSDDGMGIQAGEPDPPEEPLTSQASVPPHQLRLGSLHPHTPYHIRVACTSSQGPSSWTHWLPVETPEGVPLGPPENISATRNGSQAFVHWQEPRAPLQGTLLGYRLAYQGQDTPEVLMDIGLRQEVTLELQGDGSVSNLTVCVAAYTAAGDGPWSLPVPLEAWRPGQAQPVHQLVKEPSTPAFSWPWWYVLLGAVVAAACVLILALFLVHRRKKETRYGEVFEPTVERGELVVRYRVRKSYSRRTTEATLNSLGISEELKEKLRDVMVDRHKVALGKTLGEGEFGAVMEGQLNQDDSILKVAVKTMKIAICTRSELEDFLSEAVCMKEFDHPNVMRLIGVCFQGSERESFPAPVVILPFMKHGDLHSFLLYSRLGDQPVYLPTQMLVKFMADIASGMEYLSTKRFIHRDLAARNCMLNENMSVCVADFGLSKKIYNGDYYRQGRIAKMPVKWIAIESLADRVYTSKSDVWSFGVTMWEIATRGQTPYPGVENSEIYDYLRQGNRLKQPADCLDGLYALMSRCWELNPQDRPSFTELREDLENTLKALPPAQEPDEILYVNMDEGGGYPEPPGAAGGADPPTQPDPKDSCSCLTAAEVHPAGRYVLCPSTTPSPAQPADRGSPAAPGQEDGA

For O=C(N[C@@H](C1CC1)C(F)(F)F)c1cc(-c2cnn3cc(-c4ccc(F)cc4)cnc23)cs1, the inhibition (U2OS) was “Active”, the inhibition [1] was 5% and the inhibition [2] was 5%.

With CNC(=O)c1ccccc1Oc1nc(Nc2cc(OC)c(OC)c(OC)c2)ncc1Br the inhibition [3] was 9% and the fold change (FC) [4] was 0.15.

In the case of CC(C)[C@H](NC(=O)c1cc(-c2cnn3cc(-c4ccc(OCCN5CCCCC5)cc4)cnc23)cs1)C(F)(F)F, the fold change (FC) [5] is reported as 0, the fold change (FC) [6] is reported as 0.08 and the fold change (FC) [7] is reported as 0.1.
